# Measured values: ChEMBL document CHEMBL3792293, “A synthetic 2,3-diarylindole induces cell death via apoptosis and autophagy in A549 lung cancer cells” (Bioorg Med Chem Lett, 2016)
# Calls of active or inactive are those of the source. No cut-off for these calls is given here.
# Key:
# A549 [1] = assay: Cytotoxicity against human A549 cells assessed as reduction in cell viability after 72 hrs by MTT assay; type: functional, cell-based
# Summary of the method: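 MTT viability screen in A549 cells with 72 h compound exposure; value reported as IC50.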
# A549 [2] = assay: Induction of autophagy in human A549 cells after 6 to 24 hrs by MDC-staining based fluorescence imaging analysis; type: functional, cell-based
# Summary of the method: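 Autophagic vacuoles stained with monodansylcadaverine (MDC). Imaging was done after 24 h at 10, 50 or 100 μM. Relative fluorescence (Ex/Em 335/512 nm) was measured after 6 h at 6.2–100 μM.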
# A549 [3] = assay: Induction of autophagy in human A549 cells assessed as increase in LC3-2 level at 10 to 100 uM after 24 hrs by Western blot analysis; type: functional, cell-based
# Summary of the method: (§1)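 A549 cells exposed 24 h to 10, 50 or 100 μM, then harvested and analysed by Western blot for cleaved PARP and for LC3-II conversion.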
# A549 [4] = assay: Induction of apoptosis in human A549 cells assessed as early apoptotic cells at 100 uM after 24 hrs by Annexin V/7-AAD staining based flow cytometry (reference value: 8.55%); type: functional
# A549 [5] = assay: Induction of apoptosis in human A549 cells assessed as dead cells at 10 uM after 24 hrs by Annexin V/7-AAD staining based flow cytometry relative to control; type: functional
# Summary of the method: (§2)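 A549 cells exposed for 24 h at 10, 50 or 100 μM, then stained with Annexin-V and 7AAD (Annexin-V and Dead Cell assay kit). Dead and apoptotic populations were counted by flow cytometry on a Muse Cell Analyzer and compared with untreated control. Values are averages of three independent experiments with SD.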
# A549 [6] = assay: Induction of autophagy in human A549 cells at 10 to 100 uM after 24 hrs by MDC-staining based fluorescence imaging analysis in presence of autophagy inhibitor bafilomycin A1; type: functional, cell-based
# Summary of the method: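 A549 cells co-treated 24 h with 10, 50 or 100 μM plus or minus 10 nM bafilomycin A1. Autophagy was quantified by MDC staining fluorescence. Values are means of three independent experiments with SD.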
# A549 [7] = assay: Induction of apoptosis in human A549 cells assessed as dead cells at 50 uM after 24 hrs by Annexin V/7-AAD staining based flow cytometry relative to control; type: functional; summary of the method: as §2
# A549 [8] = assay: Induction of morphological changes in human A549 cells assessed as appearance of rounded cell at 10 to 100 uM after 24 hrs; type: functional, cell-based
# Summary of the method: (§3)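 A549 cells treated 24 h at 10, 50 or 100 μM, then photographed to assess rounding and vacuole appearance.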
# A549 [9] = assay: Induction of apoptosis in human A549 cells assessed as late apoptotic cells at 10 uM after 24 hrs by Annexin V/7-AAD staining based flow cytometry (reference value: 1.5%); type: functional
# A549 [10] = assay: Induction of cell morphological changes in human A549 cells at 10 to 100 uM after 3 hrs; type: functional, cell-based
# A549 [11] = assay: Induction of morphological changes in human A549 cells assessed as increase in vacuole appearance at 10 to 100 uM after 24 hrs; type: functional, cell-based; summary of the method: as §3
# A549 [12] = assay: Induction of apoptosis in human A549 cells assessed as late apoptotic cells at 50 uM after 24 hrs by Annexin V/7-AAD staining based flow cytometry (reference value: 1.5%); type: functional
# A549 [13] = assay: Induction of apoptosis in human A549 cells assessed as viable cells at 100 uM after 24 hrs by Annexin V/7-AAD staining based flow cytometry (reference value: 89.95%); type: functional; settings: A549, 24 h, read-out: Activity
# A549 [14] = assay: Induction of apoptosis in human A549 cells assessed as early apoptotic cells at 10 uM after 24 hrs by Annexin V/7-AAD staining based flow cytometry (reference value: 8.55%); type: functional
# A549 [15] = assay: Induction of apoptosis in human A549 cells assessed as late apoptotic cells at 100 uM after 24 hrs by Annexin V/7-AAD staining based flow cytometry (reference value: 1.5%); type: functional
# A549 [16] = assay: Induction of apoptosis in human A549 cells assessed as early apoptotic cells at 50 uM after 24 hrs by Annexin V/7-AAD staining based flow cytometry (reference value: 8.55%); type: functional
# A549 [17] = assay: Induction of apoptosis in human A549 cells assessed as increase in PARP cleavage after 24 hrs by Western blot analysis; type: functional, cell-based; summary of the method: as §1
# A549 [18] = assay: Induction of apoptosis in human A549 cells assessed as viable cells at 50 uM after 24 hrs by Annexin V/7-AAD staining based flow cytometry (reference value: 89.95%); type: functional; settings: A549, 24 h, read-out: Activity
# A549 [19] = assay: Induction of apoptosis in human A549 cells assessed as increase in apoptotic cells at 10 to 100 uM after 24 hrs by Annexin V/7-AAD staining based flow cytometry in presence of autophagy inhibitor bafilomycin A1; type: functional, cell-based
# Summary of the method: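 A549 cells treated 24 h at 10, 50 or 100 μM with or without 10 nM bafilomycin A1. Apoptosis was read by Annexin-V/7AAD on a Muse Cell Analyzer. Values are means of three independent experiments with SD, and significance was tested against control and between ± Baf.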
# A549 [20] = assay: Induction of apoptosis in human A549 cells assessed as viable cells at 10 uM after 24 hrs by Annexin V/7-AAD staining based flow cytometry (reference value: 89.95%); type: functional; settings: A549, 24 h, read-out: Activity
# A549 [21] = assay: Induction of apoptosis in human A549 cells assessed as dead cells at 100 uM after 24 hrs by Annexin V/7-AAD staining based flow cytometry relative to control; type: functional; summary of the method: as §2
# [22] = Homo sapiens, A549, 72 h, read-out: IC50
smiles,measurement,setting,value
O=[N+]([O-])c1ccc(-c2c(-c3ccccc3)[nH]c3ccccc23)cc1,IC50,A549 [1]; [22],38.4 µM
N#Cc1ccc(-c2c(-c3ccccc3)[nH]c3ccccc23)cc1,IC50,A549 [1]; [22],18.3 µM
Nc1ccc(-c2[nH]c3ccccc3c2-c2ccccc2)cc1,IC50,A549 [1]; [22],54.7 µM
COc1ccc(-c2c(-c3ccccc3)[nH]c3ccccc23)cc1,IC50,A549 [1]; [22],30 µM
COC(=O)c1ccc(-c2[nH]c3ccccc3c2-c2ccccc2)cc1,IC50,A549 [1]; a549,ND(Insoluble)
CC(=O)Nc1ccc(-c2[nH]c3ccccc3c2-c2ccccc2)cc1,IC50,A549 [1]; a549,ND(Insoluble)
Nc1ccc(-c2c(-c3ccccc3)[nH]c3ccccc23)cc1,IC50,A549 [1]; [22],83.4 µM
N#Cc1ccc(-c2[nH]c3ccccc3c2-c2ccccc2)cc1,IC50,A549 [1]; [22],15 µM
c1ccc(-c2[nH]c3ccccc3c2-c2ccccc2)cc1,IC50,A549 [1]; [22],58.7 µM
COC(=O)c1ccc(-c2c(-c3ccccc3)[nH]c3ccccc23)cc1,Activity,A549 [2],Dose-dependent effect
same,Activity,A549 [3],Active
same,Activity,A549 [4],9.7%
same,Activity,A549 [5],0.4%
same,Activity,A549 [6],inactive
same,Activity,A549 [7],0.25%
same,Activity,A549 [8],Active
same,Activity,A549 [9],2.8%
same,Activity,A549 [10],Active
same,Activity,A549 [11],Active
same,Activity,A549 [12],7.75%
same,viability at 100 µM,A549 [13],50.5%
same,Activity,A549 [14],14%
same,Activity,A549 [15],39.7%
same,Activity,A549 [16],17.45%
same,Activity,A549 [17],Dose-dependent effect
same,IC50,A549 [1]; [22],5.17 µM
same,viability at 50 µM,A549 [18],74.5%
same,Activity,A549 [19],inactive
same,viability at 10 µM,A549 [20],82.8%
same,Activity,A549 [21],0.15%
O=[N+]([O-])c1ccc(-c2[nH]c3ccccc3c2-c2ccccc2)cc1,IC50,A549 [1]; [22],24.8 µM
CC(=O)Nc1ccc(-c2c(-c3ccccc3)[nH]c3ccccc23)cc1,IC50,A549 [1]; a549,ND(Insoluble)
COc1ccc(-c2[nH]c3ccccc3c2-c2ccccc2)cc1,IC50,A549 [1]; [22],288 µM
